Measured values from PubChem BioAssay AID492951 (Molecular Libraries Program, Specialized Chemistry Center, …, 2010).
A number with no mark means an inactive call. The source made the active and inactive calls.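 The calls were made as follows: active = inhibition above 10%; inactive = the rest.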

The compounds below were run against Hexokinase-4 (Homo sapiens) (UniProt P35557) (assay: human glucokinase inhibition, counter-screen for TbHK1 inhibitor project, biochemical, recombinant hGlck (AID 492951)). Conditions: G6PDH-coupled NADH absorbance 340 nm, at 10 µM; stronger effect = higher value.
In short: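 Test system: recombinant human glucokinase, G6PDH-coupled; Medium: pH 7.9 TEA buffer, MgCl2, NAD+; Also added: 20 mM glucose as reaction starter, plus 1 mM ATP; Compound dosing: single final test compound dose of 10 µM; Schedule: 10 min preincubation at room temperature; Measured by: NADH formation by absorbance at 340 nm; Repeats: triplicate.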

Hexokinase-4 (Homo sapiens), sequence (P35557 whole entry, looked up): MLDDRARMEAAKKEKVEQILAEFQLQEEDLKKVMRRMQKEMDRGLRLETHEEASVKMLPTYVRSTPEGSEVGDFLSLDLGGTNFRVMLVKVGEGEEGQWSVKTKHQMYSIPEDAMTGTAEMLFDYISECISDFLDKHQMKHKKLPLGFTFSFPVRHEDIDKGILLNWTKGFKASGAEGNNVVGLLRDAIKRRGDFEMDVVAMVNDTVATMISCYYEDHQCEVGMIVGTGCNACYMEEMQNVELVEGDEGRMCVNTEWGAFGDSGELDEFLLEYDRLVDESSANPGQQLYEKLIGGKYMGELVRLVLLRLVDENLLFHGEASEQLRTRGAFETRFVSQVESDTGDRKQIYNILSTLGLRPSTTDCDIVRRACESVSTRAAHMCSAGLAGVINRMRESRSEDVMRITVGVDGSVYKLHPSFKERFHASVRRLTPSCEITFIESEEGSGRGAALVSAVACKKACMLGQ

Question: For `COc1ccc(C(=O)Nc2cc(C)ccc2C(=O)O)cc1`, which outcome is on record?
Answer: The outcome was “inactive”.

Question: `Cc1cc(C(C#N)c2ccc(Cl)cc2)c(Cl)cc1NC(=O)c1cc(I)cc(I)c1O` (stereo not drawn) was tested. Which inhibition did it give?
Answer: The inhibition was 24.3% (active).

Question: How did the inhibition turn out when `O=C(Nc1cc(Cl)ccc1C(=O)O)c1ccc(-c2ccccc2)cc1` was run?
Answer: The inhibition was 27.6% (active).

Question: `O=C(Cn1sc2ccccc2c1=O)Nc1ccccc1Cl` was tested. Which outcome did it give?
Answer: Its outcome is “inactive”.

Question: `C=C(C)c1ccc(C(=O)Nc2cc(Cl)ccc2C(=O)O)cc1` was tested. Which inhibition did it give?
Answer: The inhibition was 25.9% (active).

Question: Which outcome does the source give for `COc1ccc(C(=O)Nc2ccc(Cl)cc2C(=O)O)cc1` here?
Answer: Its outcome is “inactive”.

Question: With `O=c1c2ccc(F)cc2sn1-c1ccccc1` as the compound, how does the inhibition read?
Answer: The inhibition was 37.8% (active).

Question: With `O=C(Cn1sc2ccccc2c1=O)Nc1ccc(C(F)(F)F)cc1` as the compound, how does the inhibition read?
Answer: Its inhibition is 23.8% (active).

Question: How did the inhibition turn out when `O=C1c2ccccc2S(=O)N1c1cccc(F)c1` (stereo not drawn) was run?
Answer: The inhibition was 8.84%.

Question: For `O=c1c2cc(Br)ccc2sn1-c1ccccc1`, which inhibition is on record?
Answer: The inhibition was 38.4% (active).

Question: How did the inhibition turn out when `COc1ccccc1-n1sc2ccccc2c1=O` was run?
Answer: The inhibition was 55% (active).

Question: `O=C(Nc1cc(Cl)ccc1C(=O)O)c1ccc2c(c1)CCC2` was tested. Which inhibition did it give?
Answer: The inhibition was 12.2% (active).

Question: `O=C(O)c1ccc(Cl)cc1NC(=O)N1CCOCC1` was tested. Which outcome did it give?
Answer: Its outcome is “inactive”.

Question: `COc1ccccc1NC(=O)Cn1sc2ccccc2c1=O` was tested. Which inhibition did it give?
Answer: Its inhibition is 8.4%.

Question: Which inhibition does the source give for `CCCc1ccc(C(=O)Nc2cc(Cl)ccc2C(=O)O)cc1` here?
Answer: The inhibition was 16.8% (active).

Question: How did the inhibition turn out when `COc1ccc(NC(=O)c2ccccc2SCc2ccccc2)cc1` was run?
Answer: Its inhibition is 41.2% (active).

Question: Which outcome does the source give for `O=C(Cn1sc2ccccc2c1=O)NCc1ccccc1` here?
Answer: The outcome was “inactive”.

Question: How did the outcome turn out when `COc1ccc(NC(=O)Cn2sc3ccccc3c2=O)cc1` was run?
Answer: The outcome was “inactive”.

Question: `O=c1c2ccc(Br)cc2sn1-c1ccccc1` was tested. Which inhibition did it give?
Answer: Its inhibition is 33.8% (active).

Question: `O=C(Cn1sc2ccccc2c1=O)Nc1ccc(I)cc1` was tested. Which inhibition did it give?
Answer: The inhibition was 36.2% (active).

Question: Which inhibition does the source give for `COc1ccc(C(=O)Nc2cc(OC)ccc2C(=O)O)cc1` here?
Answer: The inhibition was 6.9%.

Question: With `O=C(O)c1ccccc1NC(=O)c1ccccc1C(=O)O` as the compound, how does the outcome read?
Answer: Its outcome is “inactive”.

Question: With `COc1ccc(C(=O)Nc2ccccc2C(=O)O)cc1Cl` as the compound, how does the inhibition read?
Answer: The inhibition was 11.9% (active).

Question: How did the inhibition turn out when `O=C(Cn1sc2cc(F)ccc2c1=O)Nc1ccccc1` was run?
Answer: The inhibition was 39.6% (active).

Question: `COc1ccc(C(=O)Nc2cc(F)cc(F)c2O)cc1` was tested. Which outcome did it give?
Answer: Its outcome is “inactive”.

Question: How did the inhibition turn out when `O=C(Cn1sc2ccccc2c1=O)Nc1ccccc1` was run?
Answer: The inhibition was 7.03%.

Question: `CC(=O)Nc1cc(Cl)ccc1C(=O)O` was tested. Which outcome did it give?
Answer: Its outcome is “inactive”.

Question: `O=C(O)c1ccc(Cl)cc1NC(=O)C1CCOCC1` was tested. Which outcome did it give?
Answer: Its outcome is “inactive”.

Question: Which inhibition does the source give for `O=C(Cn1sc2ccccc2c1=O)Nc1cccc(Br)c1` here?
Answer: Its inhibition is 22.2% (active).

Question: How did the outcome turn out when `COC(=O)c1ccc(Cl)cc1NC(=O)c1ccc(Cl)cc1` was run?
Answer: Its outcome is “inactive”.

Question: With `O=C(Cn1sc2ccccc2c1=O)NC1CCCCC1` as the compound, how does the inhibition read?
Answer: Its inhibition is 8.01%.

Question: Which inhibition does the source give for `COc1ccc(-c2nc3c(Cl)c(Cl)ccc3c(=O)o2)cc1` here?
Answer: Its inhibition is 9.2%.

Question: With `O=C(Nc1cc(Cl)ccc1C(=O)O)c1ccc(I)cc1` as the compound, how does the inhibition read?
Answer: The inhibition was 22.9% (active).

Question: Which outcome does the source give for `Cc1ccccc1-n1sc2cc(F)ccc2c1=O` here?
Answer: Its outcome is “inactive”.

Question: How did the outcome turn out when `COc1ccc(N2C(=O)c3ccc(Cl)cc3C2=O)cc1` was run?
Answer: The outcome was “inactive”.

Question: How did the inhibition turn out when `COc1ccc(C(=O)Nc2cc(Cl)c(C)cc2C(=O)O)cc1` was run?
Answer: Its inhibition is 17.6% (active).

Question: How did the outcome turn out when `Cc1ccccc1N1Cc2ccccc2C1=O` was run?
Answer: The outcome was “inactive”.

Question: `O=C(Nc1cc(Cl)ccc1C(=O)O)c1ccsc1` was tested. Which outcome did it give?
Answer: The outcome was “inactive”.
